From PubChem BioAssay
697 NFkB inh: inhibitors of PMA/ionomycin-induced NF-kB reporter, 697 cells, primary screen, B-cell NF-kB inhibitor project, cell-based, luminescence, uHTS; 697 B-cell NF-kB luciferase reporter, 16 h; inhibition, % at 4 µM; actives 0.33% (n = 330,000); in the data active = inhibition above about 35%
Lipid droplet: inhibitors of hepatocyte lipid droplet formation, primary screen, imaging, high-throughput imaging, BODIPY stain; inhibition, % at 6.5 µM; actives 0.4% (n = 240,000); AML12 mouse hepatocytes, oleate lipid droplets;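 active = lipid droplet intensity inhibited by at least 50%, with more than 500 cells counted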
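Test system: AML12 hepatocytes (mouse); reagent: oleate loading, 100 µM; dosing: one dose, 6.5 µM compound; incubation: overnight exposure; signal: fluorescence imaging, 20x objective, two fields per well; read-out basis: % inhibition of corrected integrated BODIPY droplet signal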
Gli-Sufu block: Gli-Sufu pathway antagonists, primary screen, luciferase luminescence, Sufu-KO-LIGHT cells, uHTS. inhibition, % at 5 µM. actives 0.74% (n = 340,000). Sufu-KO-LIGHT fibroblasts, Gli luciferase reporter luminescence. AID 588413, 2011;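 active = inhibition above about 55%, limit read from the data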
H9c2 TAG inh: inhibitors of triacylglycerol accumulation, primary screen, cell-based, uHTS, fluorescence, H9c2; H9c2 cells, Nile Red lipid (TAG) fluorescence; cells loaded with 200 µM oleic acid; inhibition, % at 12.5 µM; actives 0.66% (n = 230,000); AID 651582, 2012;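 active = pattern-corrected inhibition of lipid staining of at least 50% with the nuclear-stain viability signal not falling by more than 50%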
hiPSC survival: enhancers of single-cell hiPSC survival, primary screen, ATPlite luminescence; 100% = ROCK inhibitor wells, 0% = DMSO; actives 0.044% (n = 360,000); AID 602274, 2012; survival enhancement, % at 20 µM; in the data active = survival enhancement above about 18%;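 also: cells exposed to compounds for 16 hours before the ATP read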
Jurkat NFkB inh: inhibitors of induced NF-kB luciferase reporter, primary screen, TCR NF-kB activation inhibitor project, cell-based, luminescence, uHTS; actives 0.53% (n = 330,000); Jurkat, PMA/ionomycin-induced NF-kB luciferase reporter; inhibition, % at 4 µM; in the data active = inhibition above about 50%
Lipid drop inh: hepatocyte lipid droplet accumulation inhibitors, confirmation, imaging, AML12 mouse hepatocytes, single concentration, high-content; inhibition, % at 5.2 µM; BODIPY lipid droplet imaging; droplets induced with 100 µM oleic acid; shares compounds with Lipid droplet; actives 65% (n = 870); AID 463183, 2010;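 active = inhibition of lipid droplet metric at least 50%, with more than 300 cells in each of four replicates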
AML12 tox img: AML12 hepatocyte cytotoxicity, counter-screen for hepatic lipid droplet formation project, imaging, DAPI nuclear morphology imaging | AML12 mouse hepatocytes; hits give high values; cells fed 100 µM oleate overnight | z-score at 5 µM | shares compounds with Lipid droplet | actives 3% (n = 870); in the data active = z-score above about 6.3;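 also: compound exposure lasted overnight at 37 °C before fixation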
AML12 tox ATP: AML12 hepatocyte cytotoxicity, confirmation, cytotoxicity control for hepatic lipid droplet formation project, cell-based, single concentration. shares compounds with Lipid droplet. AML12 mouse hepatocyte viability, ATP luminescence; cells loaded with 100 µM oleic acid. cytotoxicity, % at 50 µM. 530 tested, under 10 active;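 active = cytotoxicity above 50% in each of four replicates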;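 also: compound exposure lasted overnight at 37 °C before the ATP read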
Each line names hits and unclear results; the compound was inactive in the other large screens (follow-up assays come after a bar, where shown). An excerpt weighted towards active compounds, which were near 1.8% of everything screened.

CN(CCOc1ccc(-c2ccn(S(=O)(=O)c3c(Cl)cccc3Cl)n2)cc1)c1ccccn1	hiPSC survival 19 (no result: Lipid droplet)
Cc1ccccc1-n1cnc2cc(NCc3cccs3)ccc21	none (no result: Lipid droplet, H9c2 TAG inh)
Nc1c(N(Cc2ccco2)C(=O)COc2ccccc2F)c(=O)[nH]c(=O)n1Cc1ccccc1	none (no result: Lipid droplet)
O=C(O)c1cc(N/N=C/c2cccs2)ccc1Cl	none (no result: Gli-Sufu block, H9c2 TAG inh, hiPSC survival)
CC(C)CN1C(=O)/C(=C/c2c(N3CCc4ccccc4C3)nc3ccccn3c2=O)SC1=S	Lipid droplet 120 (no result: 697 NFkB inh, Gli-Sufu block, H9c2 TAG inh, hiPSC survival, Jurkat NFkB inh)
COc1cc(Br)c(C2C(C#N)=C(N)Oc3n[nH]c(-c4cccnc4)c32)cc1OC (stereo unspecified)	none
CC1=CC(C)(C)NC(=S)N1CCO	none (no result: 697 NFkB inh, Lipid droplet, Jurkat NFkB inh)
COc1ccc(Cl)cc1NC(=O)Nc1ccc(C(=O)N2CCCC2)cc1	Lipid droplet 55.7 | Lipid drop inh 77.1 | AML12 tox img inactive | AML12 tox ATP inactive
O=C(NCc1cccs1)C1CCC(CNS(=O)(=O)c2cccs2)CC1 (stereo unspecified)	Lipid droplet 52.2 | Lipid drop inh inactive | AML12 tox img inactive
COc1ccc(CC(=O)Nc2cccc(-c3nnc(-c4ccc(C)cc4)o3)c2)cc1OC	none (no result: H9c2 TAG inh)
O=C(O)c1ccc(-c2cccc([N+](=O)[O-])c2)o1	none
COc1ccc(CNC(=O)CN2C(=O)NC(C)(c3cccc4ccccc34)C2=O)cc1OC (stereo unspecified)	Lipid droplet 77.5 (no result: H9c2 TAG inh) | Lipid drop inh 105.2 | AML12 tox img inactive | AML12 tox ATP inactive
COc1ccc2nc3cc(Cl)ccc3c(Nc3ccc(O)c(CN4CCN(C)CC4)c3)c2c1	H9c2 TAG inh 54 (no result: 697 NFkB inh, Lipid droplet, Jurkat NFkB inh)
O=C(Nc1ccncc1)c1c(F)c(F)c(F)c(F)c1F	hiPSC survival 44
O=C(Nn1c(-c2ccccc2)nc2ccccc2c1=O)c1cccs1	none (no result: H9c2 TAG inh)
N=c1scc(-c2ccccc2)n1/N=C/c1ccco1	Lipid droplet 54.5 (no result: H9c2 TAG inh) | Lipid drop inh inactive | AML12 tox img inactive
CCn1ncc(C2=NOC(C(=O)NCc3ccc(OC)cc3)C2)c1C (stereo unspecified)	none (no result: 697 NFkB inh, Lipid droplet, H9c2 TAG inh, Jurkat NFkB inh)
c1ccc(CCNc2ccnc3cc4ccccc4cc23)cc1	Gli-Sufu block 83, H9c2 TAG inh 104 (no result: 697 NFkB inh, Jurkat NFkB inh)
Nn1c(SCC(=O)Nc2nccs2)nnc1-c1ccccn1	none (no result: Lipid droplet)
CC1CCN(C(=O)c2[nH]cnc2C(=O)NCC(=O)OC(C)(C)C)CC1	hiPSC survival 26
O=C(Nc1ccccc1F)c1ccc(CSc2ccccc2)o1	none (no result: H9c2 TAG inh)
CCOC(=O)c1nc(C)n(-c2cc(OC)c(Cl)cc2Cl)n1	none
COc1ccc2[nH]cc(CCNC(=O)COc3ccc4ccc(=O)oc4c3)c2c1	none (no result: H9c2 TAG inh)
CN(C(=O)c1ccccc1C(=O)OCC(=O)c1ccc(F)c(F)c1)C1CCCCC1	none (no result: Lipid droplet)
COc1cc(OC)c(NC(=O)Cc2ccc(OC)c(S(=O)(=O)N3CCOCC3)c2)cc1Cl	none
Cc1cc(N(CCO)CCO)ccc1N=Nc1cc(F)ccc1F	Lipid droplet 114.8, H9c2 TAG inh 72.7 | Lipid drop inh 111.8 | AML12 tox img inactive | AML12 tox ATP inactive
Cc1cc(C)cc(N(CCC#N)C(=O)CSc2nc3ccccc3c(=O)[nH]2)c1	none (no result: Lipid droplet)
COc1ccc(N=C2C(=Nc3ccc(OC)cc3)N(c3ccc(OC)cc3)C(=S)N2C)cc1	Lipid droplet 57.6 (no result: H9c2 TAG inh) | Lipid drop inh 108.9 | AML12 tox img inactive | AML12 tox ATP inactive
CS(=O)(=O)c1nc(S(=O)(=O)c2ccc(Cl)cc2)c(NCc2ccccn2)s1	none
Cc1ccc(Cl)c2sc(NC(=O)C3=COCCO3)nc12	none
COc1ccc(NC(=O)c2ccc(S(=O)(=O)N3CC(C)CC(C)C3)cc2)cc1S(N)(=O)=O (stereo unspecified)	none (no result: Lipid droplet)
CCCc1cc(=O)[nH]c(SCC(=O)NC2CCCCCCC2)n1	none (no result: Lipid droplet)
CCOC(=O)CSc1nnc(CNC(=O)c2ccc([N+](=O)[O-])cc2)n1C	none
COc1cccc(CNS(=O)(=O)c2ccc(S(=O)(=O)NC3CC3)cc2)c1	Lipid droplet 80.5 (no result: H9c2 TAG inh) | Lipid drop inh 108.0 | AML12 tox img inactive | AML12 tox ATP inactive
Cc1cc(-c2ccc(C(=O)O)s2)cnc1N	none (no result: H9c2 TAG inh)
Cc1ccccc1Cn1nc(C)c(NC(=O)C2c3ccccc3Oc3ccccc32)c1C	Lipid droplet 80.9 (no result: H9c2 TAG inh) | Lipid drop inh 100.5 | AML12 tox img inactive | AML12 tox ATP inactive
CC1(C(=O)Nc2ccc3ccccc3c2)CCC(=O)N1CCOc1ccccc1 (stereo unspecified)	none (no result: 697 NFkB inh, Lipid droplet, Gli-Sufu block, H9c2 TAG inh, Jurkat NFkB inh)
CCCCc1c(CCC)c(=N)c2ccccc2n1C	Gli-Sufu block 76 (no result: Lipid droplet)
CCCOc1ccc(-c2csc(NC(=O)CN3C(=O)CCC3=O)n2)cc1	Lipid droplet 94.9 | Lipid drop inh 109.0 | AML12 tox img inactive
Cc1cc(C)n2nc(C(=O)N/N=C/c3ccccc3Cl)nc2n1	none
CC1=C/C(=N\Nc2ccccc2[N+](=O)[O-])CC(C)(C)C1	Lipid droplet 76.8 (no result: H9c2 TAG inh) | Lipid drop inh 114.7 | AML12 tox img inactive
COC(=O)c1c(N2C(=O)[C@H]3[C@@H](C2=O)[C@]2(C(=O)Nc4c(C)cc(C)cc42)N2CCC[C@@H]32)sc(C)c1C	Lipid droplet 68 | Lipid drop inh inactive | AML12 tox img inactive
CC(C)N(CC(O)COc1ccc(CC(N)=O)cc1)CC(O)COc1ccc(CC(N)=O)cc1 (stereo unspecified)	none (no result: Gli-Sufu block, H9c2 TAG inh)
Cc1cc(C)cc(NC(=O)CCC(=O)Nc2cc(C)on2)c1	Lipid droplet 74.9 (no result: H9c2 TAG inh) | Lipid drop inh 71.1 | AML12 tox img inactive | AML12 tox ATP inactive
COc1ccccc1NC(=O)CSCC(=O)N1c2ccccc2CCc2ccccc21	none
COc1ccc(C)cc1NC(=O)Nc1ccc(C(=O)N2CCCC2)cc1	Lipid droplet 69.5 | Lipid drop inh 95.1 | AML12 tox img inactive | AML12 tox ATP inactive
CCC(=O)Nc1cc2c3c(c1)CCN3C(=O)CC2	none (no result: H9c2 TAG inh)
CCCCN1C(=O)C(CC(=O)NC2CCCC2)CC(C(=O)N2CCCCCC2)=C1C (stereo unspecified)	none (no result: 697 NFkB inh, Lipid droplet, Gli-Sufu block, H9c2 TAG inh, Jurkat NFkB inh)
